Assays:
Format in all cases: functional
Design in all cases: concentration or dose not given beside the values
Rattus norvegicus [1] = organism: Rattus norvegicus; experiment: Activity to induce the elevation of phospholipids of male Wistar rats
Summary of the method: (§1)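 Wistar rats on normal diet; groups were vehicle control, an internal-standard diphosphonate, and test compounds. Dosed daily for 4 days; diphosphonates were dissolved in water or suspended in 1% (carboxymethyl)cellulose, 4 mL/kg. On day 5, after overnight fast, rats were killed under ether. EDTA plasma was assayed enzymatically for HDL-C after heparin-CaCl2 precipitation of VLDL/LDL, phospholipids, triglycerides and α/β-cholesterol ratio. Results are given as % of control.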

Rattus norvegicus [2] = organism: Rattus norvegicus; experiment: Activity to induce the elevation of alpha/beta cholesterol ratio of male Wistar rats; summary of the method: as §1
Rattus norvegicus [3] = organism: Rattus norvegicus; experiment: Activity to induce the elevation of HDL(High Density Lipoproteins)-Cholesterol of male Wistar rats; summary of the method: as §1
Rattus norvegicus [4] = organism: Rattus norvegicus; experiment: Activity to induce the elevation of triglycerides of male Wistar rats; summary of the method: as §1

Row | SMILES | Plasma phospholipids, % change versus control (Rattus norvegicus [1]) [%] | Percent change in alpha/beta cholesterol ratio versus control (Rattus norvegicus [2]) [%] | HDL-cholesterol change relative to control (%) (Rattus norvegicus [3]) | Percent change in plasma triglycerides versus control (Rattus norvegicus [4]) [%]
1 | O=P(O)(O)C(CCCOc1ccccc1)P(=O)(O)O | -6 | -57 | -18 | -7
2 | COP(=O)(OC)OC(c1cccc(Cl)c1)P(=O)(OC)OC (stereo not given) | 14 | 69 | 56 | -37
3 | CCOP(=O)(OCC)C(CCc1ccccc1)P(=O)(OCC)OCC | 16 | 74 | 41 | 11
4 | CCOP(=O)(OCC)OC(c1ccc(Cl)cc1)P(=O)(OCC)OCC (stereo not given) | 16 | -6 | 15 | 8
5 | CC(C)OP(=O)(OC(C)C)OC(c1ccc(Cl)cc1)P(=O)(OC(C)C)OC(C)C (stereo not given) | -20 | -46 | -34 | -37
6 | O=P(O)(O)C(CCCc1ccccc1)P(=O)(O)O | 12 | 14 | 3 | 11
7 | COP(=O)(OC)OC(c1ccc(C)cc1)P(=O)(OC)OC (stereo not given) | -8 | 47 | 4 | -33
8 | CCCCOP(=O)(OCCCC)OC(c1ccc(Cl)cc1)P(=O)(OCCCC)OCCCC (stereo not given) | 13 | -53 | -10 | -11
9 | COP(=O)(OC)OC(c1cccc(Br)c1)P(=O)(OC)OC (stereo not given) | 3 | 71 | 28 | 14
10 | COP(=O)(OC)C(Cc1ccccc1)P(=O)(OC)OC | 25 | 22 | 32 | -3
11 | COP(=O)(OC)OC(c1ccc(C(F)(F)F)cc1)P(=O)(OC)OC (stereo not given) | 3 | 29 | 22 | 4
12 | COP(=O)(OC)OC(c1cc(C)ccc1C)P(=O)(OC)OC (stereo not given) | -16 | 15 | 10 | -3
13 | COP(=O)(OC)OC(c1ccc(-c2ccccc2)cc1)P(=O)(OC)OC (stereo not given) | 18 | 40 | 24 | 0
14 | CCOP(=O)(OCC)C(Cc1ccccc1)P(=O)(OCC)OCC | 5 | 28 | 5 | -47
15 | COP(=O)(OC)C(O)(C(C)(C)C)P(=O)(OC)OC | -43 | 32 | 0 | 24
16 | CCOP(=O)(OCC)C(CCOc1ccccc1)P(=O)(OCC)OCC | 25 | 26 | 29 | -38
17 | COP(=O)(OC)OC(c1ccc2ccccc2c1)P(=O)(OC)OC (stereo not given) | 27 | 134 | 47 | 28
18 | COc1ccc(C(OP(=O)(OC)OC)P(=O)(OC)OC)cc1 (stereo not given) | -3 | 2 | 0 | 41
19 | CCOP(=O)(OCC)C(Cc1ccc(Cl)cc1)P(=O)(OCC)OCC | 23 | 22 | 26 | 8
20 | COP(=O)(OC)OC(CC(C)(C)C)P(=O)(OC)OC (stereo not given) | 18 | 44 | 47 | -9
21 | COP(=O)(OC)OC(C(C)C)P(=O)(OC)OC (stereo not given) | 7 | 38 | 15 | -26
22 | CCOP(=O)(OCC)C(CCCc1ccccc1)P(=O)(OCC)OCC | 17 | 33 | 62 | 46
23 | COP(=O)(OC)C(O)(c1ccc(Cl)cc1)P(=O)(OC)OC | 19 | 130 | 44 | 15
24 | COP(=O)(OC)OC(c1ccc(C(=O)c2ccc(Cl)cc2)cc1)P(=O)(OC)OC (stereo not given) | 53 | 55 | 33 | 0
25 | COP(=O)(OC)C(O)(c1ccc(C)cc1)P(=O)(OC)OC | 19 | 68 | 19 | 43
26 | COP(=O)(OC)OC(C(C)(C)c1ccccc1)P(=O)(OC)OC (stereo not given) | 15 | 25 | 33 | 36
27 | COP(=O)(OC)OC(c1ccc(F)cc1)P(=O)(OC)OC (stereo not given) | 2 | 81 | 40 | -9
28 | COP(=O)(OC)C(CCCc1ccccc1)P(=O)(OC)OC | 33 | 49 | 52 | 42
29 | COP(=O)(OC)C(O)(c1ccccc1)P(=O)(OC)OC | 57 | 80 | 13 | 4
30 | COP(=O)(OC)C(O)(c1ccc2ccccc2c1)P(=O)(OC)OC | 25 | 51 | 35 | 24

— ChEMBL document CHEMBL1123811, “gem-Diphosphonate and gem-phosphonate-phosphate compounds with specific high density lipoprotein inducing activity” (1987)
